Compound activity (PubChem BioAssay)
Sampled rows, rich in hits. Any-hit rate of the full collection: about 1.1%.
SENP1 FRET inh: SENP1 (human) catalytic domain inhibition; Q9P0U3; recombinant SENP1 catalytic domain, CyPet-SUMO1-YPet FRET cleavage; inhibition, % at 10 µM; 360,000 compounds, 0.21% hits;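 active means inhibition at least 30% at 10 µM, raw YFP signal under a set limit, fluorescence ratio 0.5 to 1.5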;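 further: 0% = enzyme with DMSO and 100% = no enzyme wells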
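Assay system: hSENP1 catalytic domain, recombinant. Amount: SENP1 enzyme, 20 pM final. Schedule: 50 min reaction, RT, dark. Technique: FRET, CFP and YFP emission. Control set: no-enzyme wells low, DMSO-plus-enzyme wells high control.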
FAS TE block: inhibitors of human fatty acid synthase thioesterase domain; recombinant FAS-TE, OMFH fluorogenic substrate, fluorescence endpoint; inhibition, % at 15 µM; P49327; 360,000 compounds, 0.67% hits;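 active means compounds whose normalised, plate-corrected inhibition of enzyme fluorescence in the single-dose primary screen is 50% or more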;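 further: 0% = DMSO with enzyme and 100% = substrate without enzyme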
JMJD2C inh: blocks human GASC-1 demethylase activity; Q9H3R0; GST-JMJD2C(1-420) H3K9me3 demethylation, DELFIA europium; inhibition, % at 2.35 µM; 330,000 compounds, 0.069% hits; AID 2099;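 active means more than half of a compound's replicate wells show inhibition beyond 50%, single wells judged on their own value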;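 further: signal counts dimethyl H3K9 product captured on neutravidin plate; 0% = median of DMSO wells and 100% = 0.3 times that DMSO median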
Target sequence (Q9H3R0 1-420 limits assumed): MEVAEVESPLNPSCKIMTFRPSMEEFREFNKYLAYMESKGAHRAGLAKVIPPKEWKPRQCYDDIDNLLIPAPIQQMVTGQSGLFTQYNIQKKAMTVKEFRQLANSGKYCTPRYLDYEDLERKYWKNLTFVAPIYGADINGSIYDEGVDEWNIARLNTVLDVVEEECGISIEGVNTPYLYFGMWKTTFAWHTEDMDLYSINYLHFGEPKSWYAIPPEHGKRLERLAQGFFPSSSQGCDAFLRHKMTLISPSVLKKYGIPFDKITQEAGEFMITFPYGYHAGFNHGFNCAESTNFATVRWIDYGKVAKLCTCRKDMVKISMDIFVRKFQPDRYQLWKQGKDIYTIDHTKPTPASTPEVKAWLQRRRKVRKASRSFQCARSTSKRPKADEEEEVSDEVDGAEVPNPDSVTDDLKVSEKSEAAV
Arrestin-AP2 inh: human beta-arrestin and AP2 interaction inhibition; FITC-arrestin peptide / GST-AP2 beads, flow cytometry; AP2 beta2 appendage carries R879A mutation; inhibition, % at 10 µM; 340,000 compounds, 0.31% hits;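 active means inhibition above a set limit, near 3 SD of compounds lacking own fluorescence, cut at about 54% in these data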;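 further: plate controls were DMSO wells for no effect and 5 µM unlabelled arrestin peptide for full effect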
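test system = AP2 appendage R879A on GSH beads | buffer or medium = PBS plus Tween 20 (0.05%) and BSA (0.1%) | incubation = 12 min plus 1 h, RT | detection = bead flow cytometry, FITC channel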
The depositor's hits bear a star; ? = inconclusive; · = no result given.

SMILES	SENP1 FRET inh	FAS TE block	JMJD2C inh	Arrestin-AP2 inh
Cc1ccc(N2C(=O)C3C(C2=O)C(C(=O)c2ccc(Cl)cc2)N2CCCC32)cc1 (stereo not given)	-35	-8	-5	-7
CCCNC(=O)c1ccc(N2CCC3(CC2)CC(c2cccc(Br)c2)=NO3)c(NC(=O)c2ccccc2)c1	3	37	8	-3
Cn1c(=O)c(=O)n(C)c2cc(S(=O)(=O)N3CCN(c4ccc(F)cc4)CC3)ccc21	0	-18	8	3
CCCCCCN1C=CC(=C2C(=O)c3ccccc3C2=O)C=C1	48*	-5	1	-15
Oc1cc2c(cc1O)[C@H]1c3ccc(O)c(O)c3OC[C@@]1(O)C2	-7	0	-27	23
O=C1[C@H]2[C@@H](c3ccc(F)cc3)N3C(=O)N(c4cccc(Cl)c4)C(=O)[C@@]3(Cc3ccccc3)[C@H]2C(=O)N1C1CCCCC1	1	72*	2	35
CCOc1cc(S(=O)(=O)n2cnc(C)c2)ccc1Cl	1	4	11	-10
COc1ccc(N=CC2=C(O)CC(C)(C)CC2=O)cc1OC	1	-4	6	6
Cc1ncn(-c2ccccc2)c1-c1ccccc1	-1	-7	0	-7
O=C(NC1CCCc2ccccc21)c1ccc(Br)cc1 (stereo not given)	3	7	58*	-5
Cc1cc(C)n(-c2nc3ccccc3nc2N2CCN(S(=O)(=O)c3ccc4ccccc4c3)CC2)n1	-99	67*	-12	3
COc1ccc2cc(C#N)c(SCC(=O)Nc3nonc3C)nc2c1	53	-4	4	-11
Cc1cc(C)c(OCC(=O)OCC(=O)N2CCCc3ccccc32)c(C)c1	1	14	-1	-3
O=C(Nc1ccc(Cl)cc1)N1CCN(c2ccccc2)CC1	-1	2	52*	12
COc1ccc(NC(=S)N(CCCN2CCCC2)Cc2cccs2)cc1	1	-12	10	-7
CCCCC(=O)N/N=C/c1ccc(Sc2cccc3cccnc23)o1	-8	5	0	4
CSCc1c(C(=O)Nc2ccc(N3CCOCC3)cc2)oc2ccccc12	3	4	2	1
CCCCC(=Nc1ccc(N)cc1)C1=C(O)C(C(=O)OC)C(C)(C)CC1=O (stereo not given)	48*	2	12	21
CCn1cc(C(=O)NCc2ccc3c(c2)OCO3)c(=O)c2cc(S(=O)(=O)N3CCOCC3)ccc21	3	6	-1	1
CC12CC3(C)CC(C)(C1)CC(C(=O)NCc1ccccn1)(C2)C3	3	1	-2	37
Nc1c(Cl)ncnc1NCc1cccnc1	-14	-3	55*	-9
CC(O)CNc1nc2ccccc2n1CC(=O)NC12CC3CC(CC(C3)C1)C2 (stereo not given)	0	-4	51*	0
C[C@H](CO)N1C[C@H](C)[C@@H](CN(C)Cc2ccc3c(c2)OCO3)Oc2ccc(NC(=O)Cn3cnnn3)cc2C1=O	0	-6	61*	1
CCOC(=O)C1CCN(C(=O)c2cccnc2Cl)CC1	0	-8	1	3
Cc1[nH]c2ccc(C(=O)OC(C)C(=O)N(C)c3ccccc3)cc2c1C (stereo not given)	-2	9	-5	-5
SMILES	SENP1 FRET inh	FAS TE block	JMJD2C inh	Arrestin-AP2 inh
Cc1cccc(C2=NN(c3ccc(Br)cc3)[C@@H](C(=O)N3CCOC3=O)[C@@H]2c2ccccc2)c1	-127	72*	·	10
C[C@@H]1CN([C@H](C)CO)C(=O)c2cccc(NC(=O)Nc3ccc(F)cc3)c2O[C@H]1CN(C)C(=O)Nc1ccc(C(F)(F)F)cc1	2	37	-2	·
CCOc1ccc2nc(N3C(=O)/C(=C/c4ccc(Cl)cc4)NC3=S)sc2c1	33*	17	2	6
COc1cc(OC)c(-c2c3cc(O)c(=O)cc-3oc3cc(O)c(O)cc23)cc1OC	88*	-189	38	-130
Cn1c(O)c(N=NC(=S)Nc2ccccc2F)c2cc(S(=O)(=O)N3CCOCC3)ccc21	5	9	·	23
CC(C)=CCc1c([C@@H]2CCc3ccc(O)cc3O2)cc2c(c1O)OC(C)(C)C=C2	-1	6	41	·
CCOC(=O)CCSc1nc(C)cc(C(F)(F)F)c1C#N	76*	4	-1	-5
CCn1c(SCC(=O)Nc2ccc(F)cc2F)nc2c(c1=O)SCC2	-3	1	0	18
N=C(N)c1ccc(/C=C/c2ccc(C(=N)N)cc2O)cc1	55*	-10	23	-12
COc1ccc(-c2ccc(NS(=O)(=O)c3cc([N+](=O)[O-])c(C)c([N+](=O)[O-])c3)cc2)nn1	3	59*	3	47
COc1ccc(S(=O)(=O)Nc2cccc3c2O[C@H](CN(C)Cc2ccc(C(=O)O)cc2)[C@@H](C)CN([C@H](C)CO)C3=O)cc1	-1	-9	58*	20
Oc1[nH]c2ccccc2c1N=Nc1nc2ccccc2s1	41*	-4	11	-4
CC(=O)N1CCc2cc(N=NC3=C(O)CCCC3=O)ccc21	47*	-4	-1	-11
CCOC(=O)C1=C(C)NC(=O)NC1c1c(C)nn(-c2ccccc2)c1Cl (stereo not given)	3	-10	60*	-24
CN(C)CCN(C(=O)/C=C/c1cccs1)c1nc2ccc(F)cc2s1	2	0	50*	11
CCOC(=O)Cn1nc(NC(=O)c2cc(OC)cc(OC)c2)cc1C	1	-5	22	7
O=c1cc2c(=O)oc3cc(O)c(O)oc3c2c(O)c1O	30*	-4	?	27
COc1cc(C(C(=O)NC2CCCCC2)N(Cc2cccs2)C(=O)Cc2c[nH]c3ccccc23)cc(OC)c1OC (stereo not given)	-2	11	52*	3
O=C(OCn1nnc2ccccc2c1=O)c1ccc(O)cc1	1	2	0	29
C[C@H](CO)N1C[C@H](C)[C@@H](CN(C)C(=O)Nc2ccc3c(c2)OCO3)Oc2ccc(NC(=O)Cn3cnnn3)cc2C1=O	-2	-12	68*	6
CCCCN(CC)Cc1c(C)[nH]c2c(ccc3ccccc32)c1=O	-5	-5	9	1
OCC1N=C(c2ccccn2)OC1c1ccccc1 (stereo not given)	1	-7	9	-53
CCC1=[N+](C)CCn2c(C)ccc21	-2	-8	5	83*
FC(F)(F)c1cc(C(F)(F)F)n2nc(-c3sccc3-n3cccc3)cc2n1	-3	30	1	11
CC[C@@]12C(=O)N(c3cccc(Br)c3)C(=O)N1[C@H](c1ccc(Br)cc1)[C@@H]1C(=O)N(C(C)(C)C)C(=O)[C@@H]12	2	58*	-2	23
O=C(O)CC(C(=O)O)N1C(=O)/C(=C/C=C/c2ccco2)SC1=S (stereo not given)	42*	-7	17	13
Cc1ccc(-c2nc3ccccc3[nH]2)s1	59*	4	3	2
CC(C)(C)OC(=O)NCCCC[C@H](NC(=O)c1nc[nH]c1C(=O)NCc1ccccc1)C(=O)OC(C)(C)C	1	55*	25	-7
C=C(C)C(=O)Nc1cccc(C2=NOC3(C2)C[C@@H](C(N)=O)N(C(=O)C2(C)CC2)C3)c1 (stereo not given in full)	25	-10	19	5
CC(C)C1Nc2ccc(C(=O)NC3CCCCC3)cc2NC1=O (stereo not given)	0	-6	-4	1
